In ChEMBL document CHEMBL4373674, “Structural modification of azolylacryloyl derivatives yields a novel class of covalent modifiers of hemoglobin as potential antisickling agents” (Medchemcomm, 2019):
Active and inactive are the calls of the source. The calls are words filed in the database; no cut-off is given here.

Legend:
[1] = biological target: T1, Hemoglobin HbA (Homo sapiens) (UniProt P69905+P68871); test: Drug reactivity against betacys93 in hemoglobin (unknown origin) assessed as free SH in betacys93 at 2 mM incubated for 16 hrs by UPLC-MS analysis relative to control; type: protein-complex assay; settings: in the assay text read “by DTNB disulfide exchange assay” for “by UPLC-MS analysis”
In short: (§1)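 Hb (50 µM in PBS) was reacted with 2 mM compound (final) at room temperature for 2 h or 16 h. Hb was recovered by centrifugation and 10 kDa ultrafiltration, then washed. Samples were incubated in 0.1 M potassium phosphate pH 8.0 with DTNB for 1 h at 25 °C. Hb content was taken from A576 and free thiol from 2-nitrobenzoate at A412 (ε 14 150 M-1 cm-1). Values are the mean of quadruplicates ± SD. % adduct = 100 − available SH from two βCys93.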

[2] = biological target: T1, Hemoglobin HbA (Homo sapiens); test: Binding affinity to hemoglobin in whole blood (unknown origin) at 2 mM incubated for 2 hrs relative to control; type: tissue-based
In short: (§2)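 Normal human whole blood at 20% hematocrit was incubated with compound (1 mM and 2 mM final) for 2 h at 37 °C. Hb–O2 affinity was then measured from oxygen equilibrium curves. Runs were done at least in triplicate.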

[3] = Drug reactivity against cysteine in PBS buffer at 2 mM incubated for 3 hrs by UPLC-MS analysis relative to control
Erythrocyte = test: Anti-sickling activity in RBC derived from patient homozygous SS at 2 mM […] by microscopic analysis relative to control; type: functional, Homo sapiens
[4] = biological target: T1, Hemoglobin HbA (Homo sapiens); test: Drug reactivity against betacys93 in hemoglobin (unknown origin) assessed as betacys93-compound adduct formation at 2 mM incubated for 2 hrs by UPLC-MS analysis relative to control; type: protein-complex assay; settings: in the assay text read “by DTNB disulfide exchange assay” for “by UPLC-MS analysis”; in short: as §1
[5] = biological target: T1, Hemoglobin HbA (Homo sapiens); test: Binding affinity to hemoglobin in whole blood (unknown origin) at 1 mM incubated for 2 hrs relative to control; type: tissue-based; in short: as §2
[6] = biological target: T1, Hemoglobin HbA (Homo sapiens); test: Drug reactivity against betacys93 in hemoglobin (unknown origin) assessed as betacys93-compound adduct formation at 2 mM incubated for 16 hrs by UPLC-MS analysis relative to control; type: protein-complex assay; settings: in the assay text read “by DTNB disulfide exchange assay” for “by UPLC-MS analysis”; in short: as §1
[7] = Drug reactivity against cysteine in PBS buffer assessed as assessed as cysteine-compound adduct formation at 2 mM incubated for 3 hrs by UPLC-MS analysis relative to control
[8] = biological target: T1, Hemoglobin HbA (Homo sapiens); test: Binding affinity to hemoglobin in whole blood (unknown origin) at 2 mM incubated for 8 hrs; type: tissue-based
In short: (§3)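 Normal whole blood was incubated with 2 mM compound at 37 °C for up to 24 h. Aliquots taken at 1, 2, 4, 8 and 24 h were assessed by oxygen equilibrium curves, with DMSO as vehicle control.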

[9] = biological target: T1, Hemoglobin HbA (Homo sapiens); test: Binding affinity to hemoglobin in whole blood (unknown origin) incubated for 2 hrs; type: tissue-based; in short: as §2
[10] = biological target: T1, Hemoglobin HbA (Homo sapiens); test: Binding affinity to hemoglobin in whole blood (unknown origin) at 2 mM incubated for 24 hrs; type: tissue-based; in short: as §3
[11] = Acute toxicity in Swiss albino mouse assessed as mortality at 2000 mg/kg, po via gavage measured after 24 hrs by OECD 423 guideline based method; type: organism-based; settings: in vivo
In short: (§4)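 Male and female Swiss albino mice (22–27 g, 8–10 weeks) were held at about 23 °C on a 12 h light/dark cycle with free food and water. Dosing was a single oral gavage of a 10% suspension in water with 0.5% Tween 80. Groups of n = 3 received 2000 mg/kg (days 1 and 2) or 5000 mg/kg (day 3). Toxic signs and mortality were watched for 24 h.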

[12] = Acute toxicity in Swiss albino mouse assessed as mortality at 5000 mg/kg, po via gavage measured after 24 hrs by OECD 423 guideline based method; type: organism-based; settings: in vivo; in short: as §4

T1 sequence (P68871 2-147 partner limits assumed): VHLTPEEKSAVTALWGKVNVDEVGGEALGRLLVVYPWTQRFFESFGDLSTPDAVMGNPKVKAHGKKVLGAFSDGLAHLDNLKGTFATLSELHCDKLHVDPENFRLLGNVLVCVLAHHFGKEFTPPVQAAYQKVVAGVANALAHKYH
T1 sequence (P69905 2-142 limits assumed): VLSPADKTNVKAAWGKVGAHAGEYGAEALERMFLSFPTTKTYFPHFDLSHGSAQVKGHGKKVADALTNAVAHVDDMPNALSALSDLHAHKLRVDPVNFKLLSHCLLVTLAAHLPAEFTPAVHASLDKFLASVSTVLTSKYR

Activity [1]	Activity [2]	Activity [3]	Activity [4]	Activity [5]	Activity [6]	Activity [7]	Activity [8]	Activity [9]	Activity [10]	SMILES	Activity (Erythrocyte)	Activity [11]	Activity [12]
70%	4.5%		11%	1.9%	30%		Active	Active		O=C(O)CCCOc1ccc(C(=O)/C=C/c2ncc[nH]2)cc1Cl	2%		
	15.2%	45.1%		9.9%		54.9%		Active	Active	O=C(/C=C/c1ncc[nH]1)c1ccc(OC2CCCCO2)cc1 (configuration not stated)	7%		

Continued, molecule first:

SMILES	Activity [1]	Activity [2]	Activity [3]	Activity [4]	Activity [5]	Activity [6]	Activity [7]	Activity [8]	Activity [9]	Activity [10]	Activity (Erythrocyte)	Activity [11]	Activity [12]
COc1ccc(C(=O)/C=C/c2ncc[nH]2)cc1OC	80%	6.5%	46.3%	9%	6.5%	20%	53.7%	Active	Active		5%		
O=C(/C=C/c1ncc[nH]1)c1ccccc1	79%	11.3%	80.4%	10%	7%	21%	19.6%		Active	Active	7%		
COc1ccc(C(=O)/C=C/c2ncc[nH]2)cc1	63%	11.8%	23%	11%	8.2%	37%	77%		Active	Active	9%	Non-Toxic	Toxic
